MBC and MIC data for seven compounds are collected here from ChEMBL document CHEMBL1250544, “Diversity-oriented synthesis of cyclic acyldepsipeptides leads to the discovery of a potent antibacterial agent” (2010).

One may read the MBC as the lowest tested concentration that kills the bacteria rather than only halting them. What is called MIC is the lowest concentration found to suppress growth.

Converted amounts (≈) assume the structure as drawn.

The subject of one assay is Enterococcus faecium. As to the kind of experiment: Antimicrobial activity against vancomycin-resistant Enterococcus faecium clinical isolate obtained from tissue after 24 hrs by broth microdilution assay. The format is functional. In a few lines:
(§1)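 CLSI broth microdilution in duplicate on clinical isolates from Veterans Affairs Medical Center patients. Compounds were dissolved in DMSO and serially diluted twofold in cation-adjusted Mueller–Hinton broth (25 µg/mL Ca, 12.5 µg/mL Mg). Inoculum was verified by colony counts on tryptic soy agar. MIC is the lowest concentration visually inhibiting >99%.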
For orientation: Dilution methods test growth across graded concentrations, often in twofold steps.

Assay [1] relates to Enterococcus faecalis. As to the kind of experiment: Antimicrobial activity against Enterococcus faecalis clinical isolate obtained from rectal swab after 24 hrs by broth microdilution assay. Type of assay: functional. Summed up: (§2)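 CLSI broth microdilution run in duplicate. Compounds were dissolved in DMSO and serially diluted twofold in cation-adjusted Mueller–Hinton broth (25 µg/mL calcium, 12.5 µg/mL magnesium). Inoculum was verified by colony counts on tryptic soy agar. MIC was the lowest concentration visually inhibiting >99% of colonies.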

For assay [2], the system named is Enterococcus faecalis. As to the kind of experiment: Antimicrobial activity against Enterococcus faecalis ATCC 29212 after 24 hrs by broth microdilution assay. Conditions: ATCC 29212, 24 h. The format is functional. Summed up: as §2
Assay [3] concerns Staphylococcus aureus. The assay is described as follows: Antimicrobial activity against methicillin-susceptible Staphylococcus aureus ATCC 3556 after 24 hrs by broth microdilution assay. The format is functional. In a few lines: as §2
Assay [4] has as its system Staphylococcus aureus. As to the kind of experiment: Antimicrobial activity against methicillin-resistant Staphylococcus aureus from blood after 24 hrs by broth microdilution assay. Type of assay: functional. Summed up: as §1
For assay [5], the system named is Enterococcus faecalis. The assay is described as follows: Antimicrobial activity against vancomycin-resistant Enterococcus faecalis clinical isolate obtained from rectal swab after 24 hrs by broth microdilution assay.
Setting [6] is: Staphylococcus aureus, ATCC 3556, 24 h, read-out: MIC.
Setting [7] is: Staphylococcus aureus, 24 h, read-out: MBC.

As for `CCCC/C=C/C(=O)N[C@@H](Cc1cccc(F)c1)C(=O)N[C@@H]1COC(=O)[C@@H]2CCCN2C(=O)[C@H](C)NC(=O)[C@@H]2CCCCN2C(=O)[C@@H]2CCCN2C1=O`, the minimum bactericidal concentration (MBC) is 0.08 µg/mL (≈ 0.108 µM) against Enterococcus faecium; 0.04 µg/mL (≈ 0.0541 µM) against Enterococcus faecalis [1]; 1.25 µg/mL (≈ 1.69 µM) in the assay on Enterococcus faecalis [2]; 1.25 µg/mL (≈ 1.69 µM) against Staphylococcus aureus [4]; 1.25 µg/mL (≈ 1.69 µM) with Staphylococcus aureus [4] (setting [7]); 0.04 µg/mL (≈ 0.0541 µM) with Enterococcus faecalis [5]. The MIC was determined as 0.08 µg/mL (≈ 0.108 µM) in the assay with Enterococcus faecium; 0.04 µg/mL (≈ 0.0541 µM) against Enterococcus faecalis [1]; 0.16 µg/mL (≈ 0.217 µM) with Enterococcus faecalis [2]; 1.25 µg/mL (≈ 1.69 µM) against Staphylococcus aureus [3]; 1.25 µg/mL (≈ 1.69 µM) in the assay on Staphylococcus aureus [3] (setting [6]); 0.04 µg/mL (≈ 0.0541 µM) in the assay on Enterococcus faecalis [5].

Turning to `CCCC/C=C/C(=O)N[C@@H](Cc1cccc(F)c1)C(=O)N[C@@H]1COC(=O)[C@@H]2CCCN2C(=O)[C@H](C)NC(=O)[C@H]2CCCCN2C(=O)[C@@H]2CCCN2C1=O`, the MIC in the assay on Staphylococcus aureus [3] (setting [6]) was above 312 µg/mL. Further, the minimal bactericidal concentration (MBC) in the assay on Staphylococcus aureus [4] (setting [7]) was above 312 µg/mL.

Turning to `CCCC/C=C/C(=O)N[C@@H](Cc1cccc(F)c1)C(=O)N[C@@H]1COC(=O)[C@@H]2CCCN2C(=O)[C@H](C)NC(=O)[C@@H]2CC(C)CCN2C(=O)[C@@H]2CCCN2C1=O` (some centres undefined), the minimal bactericidal concentration (MBC) against Enterococcus faecium was found to be 0.08 µg/mL (≈ 0.106 µM); with Enterococcus faecalis [1], 0.04 µg/mL (≈ 0.0531 µM); in the assay with Enterococcus faecalis [2] it was 0.08 µg/mL (≈ 0.106 µM); in the assay with Enterococcus faecalis [5] it was 0.04 µg/mL (≈ 0.0531 µM). In addition, the MIC with Enterococcus faecium was 0.04 µg/mL (≈ 0.0531 µM); with Enterococcus faecalis [1] it was 0.02 µg/mL (≈ 0.0266 µM); with Enterococcus faecalis [2] it was 0.04 µg/mL (≈ 0.0531 µM); in the assay with Staphylococcus aureus [3] (setting [6]), 0.6 µg/mL (≈ 0.797 µM); in the assay on Enterococcus faecalis [5], 0.04 µg/mL (≈ 0.0531 µM).

With `CCCC/C=C/C(=O)N[C@@H](Cc1cccc(F)c1)C(=O)N[C@@H]1COC(=O)[C@@H]2CCCN2C(=O)[C@H](C)NC(=O)[C@H]2CC(C)CCN2C(=O)[C@@H]2CCCN2C1=O` (some centres undefined), the MIC in the assay on Staphylococcus aureus [3] (setting [6]) is above 156 µg/mL.

Regarding `CCCC/C=C/C(=O)N[C@@H](Cc1cccc(F)c1)C(=O)N[C@@H]1COC(=O)[C@@H]2CCCN2C(=O)[C@H](C)NC(=O)C2(CCC2)N(C)C(=O)[C@@H]2CCCN2C1=O`, the minimum inhibitory concentration (MIC) was above 312 µg/mL in the assay with Staphylococcus aureus [3] and 312 µg/mL (≈ 422 µM) in the assay with Staphylococcus aureus [3] (setting [6]). For the same compound, in the assay with Staphylococcus aureus [4] (setting [7]), the minimum bactericidal concentration (MBC) is above 312 µg/mL.

In the case of `CCCC/C=C/C(=O)N[C@@H](Cc1cccc(F)c1)C(=O)N[C@@H]1COC(=O)[C@@H]2CCCN2C(=O)[C@H](C)NC(=O)C2(CCCC2)N(C)C(=O)[C@@H]2CCCN2C1=O`, the minimum bactericidal concentration (MBC) in the assay with Staphylococcus aureus [4] (setting [7]) is above 312 µg/mL.

For the compound `CCCC/C=C/C(=O)N[C@@H](Cc1cccc(F)c1)C(=O)N[C@@H]1COC(=O)[C@@H]2CCCN2C(=O)[C@H](C)NC(=O)C2(CCCCC2)N(C)C(=O)[C@@H]2CCCN2C1=O`, in the assay with Staphylococcus aureus [4] (setting [7]), the minimum bactericidal concentration (MBC) was above 312 µg/mL.
